6 compounds from ChEMBL document CHEMBL3244034, “Semisynthetic cephalosporins. Synthesis and structure-activity relationships of 7-(1-pyrryl)- and 7-(1-indolyl)acetamidocephalosporin derivatives” (1978) can be followed below.

Values after ≈ are worked out from the molar mass of the structure shown. Active and inactive are the calls of the source. No cut-off for these calls is given here.

The test system of assay [1] is Escherichia coli. The experiment in a line: Antibacterial activity against Escherichia coli after 17 hrs by serial two fold dilution method. In kind it is functional. The essentials: (§1)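 Agar dilution MIC: compound serially diluted twofold in Mueller-Hinton agar. Plate surfaces were inoculated with a suitably diluted 18-24-h broth culture and incubated 17 h at 37 °C. MIC was read as the lowest concentration giving complete or virtually complete inhibition of visible growth.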

The test system of assay [2] is Proteus mirabilis. The experiment in a line: Antibacterial activity against Proteus mirabilis after 17 hrs by serial two fold dilution method. Format: functional. The essentials:
as §1

Another assay concerns Proteus vulgaris. The experiment in a line: Antibacterial activity against Proteus vulgaris after 17 hrs by serial two fold dilution method. In kind it is functional. Put shortly:
as §1

Assay [3] deals with Streptococcus pyogenes. The experiment in a line: Antibacterial activity against Streptococcus pyogenes after 17 hrs by serial two fold dilution method. In kind it is functional. The essentials: as §1
A further assay relates to Enterobacter cloacae. As to the kind of experiment: Antibacterial activity against Enterobacter cloacae after 17 hrs by serial two fold dilution method. Format: functional.
Assay [4] has as its system Staphylococcus epidermidis. The experiment in a line: Antibacterial activity against Staphylococcus epidermidis after 17 hrs by serial two fold dilution method. In kind it is functional. The essentials:
as §1

Assay [5] has as its system Streptococcus pyogenes. The experiment in a line: Antibacterial activity against Streptococcus pyogenes infected in sc dosed CD1 mouse assessed as host survival administered 1 and 4 hrs after infection measured on day 4. In kind it is functional. The essentials:
(§2)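 Male albino CD-1 mice, 20 (± 1) g, infected intraperitoneally with a bacterial suspension giving uniformly lethal infection. Groups of ten mice were treated subcutaneously with antibiotic at 1 and 4 h post-infection. Survival over 4 days was recorded.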

The next assay relates to Neisseria gonorrhoeae. As to the kind of experiment: Antibacterial activity against Neisseria gonorrhoeae after 17 hrs by serial two fold dilution method. In kind it is functional, organism-based.
Assay [6] has as its system Staphylococcus aureus. The experiment in a line: Antibacterial activity against benzylpenicillin-resistant Staphylococcus aureus infected in sc dosed CD1 mouse assessed as host survival administered 1 and 4 hrs after infection measured on day 4. Format: functional. Put shortly: as §2
For the next assay, the system named is Haemophilus influenzae. As to the kind of experiment: Antibacterial activity against Haemophilus influenzae after 17 hrs by serial two fold dilution method. In kind it is functional, organism-based.
For a further assay, the system named is Enterococcus faecalis. As to the kind of experiment: Antibacterial activity against Staphylococcus faecalis after 17 hrs by serial two fold dilution method. Format: functional. The essentials:
as §1

Assay [7] relates to Klebsiella pneumoniae. The experiment in a line: Antibacterial activity against Klebsiella pneumoniae infected in sc dosed CD1 mouse assessed as host survival administered 1 and 4 hrs after infection measured on day 4. In kind it is functional. The essentials:
as §2

A further assay concerns Pseudomonas aeruginosa. As to the kind of experiment: Antibacterial activity against Pseudomonas aeruginosa after 17 hrs by serial two fold dilution method. In kind it is functional. Put shortly: as §1
The test system of a further assay is Bacteroides fragilis. As to the kind of experiment: Antibacterial activity against Bacteroides fragilis after 17 hrs by serial two fold dilution method. In kind it is functional, organism-based.
The subject of the next assay is Fusobacterium varium. As to the kind of experiment: Antibacterial activity against Fusobacterium varium after 17 hrs by serial two fold dilution method. Format: functional, organism-based.
The next assay deals with Streptococcus pneumoniae. The experiment in a line: Antibacterial activity against Streptococcus pneumoniae after 17 hrs by serial two fold dilution method. In kind it is functional. The essentials:
as §1

The subject of the next assay is Klebsiella aerogenes. The experiment in a line: Antibacterial activity against Enterobacter aerogenes after 17 hrs by serial two fold dilution method. Format: functional.
The subject of assay [8] is Klebsiella pneumoniae. The experiment in a line: Antibacterial activity against Klebsiella pneumoniae after 17 hrs by serial two fold dilution method. In kind it is functional. The essentials:
as §1

The test system of another assay is Providencia stuartii. The experiment in a line: Antibacterial activity against Providencia stuartii after 17 hrs by serial two fold dilution method. Format: functional. The essentials: as §1
Assay [9] has as its system Staphylococcus aureus. The experiment in a line: Antibacterial activity against Staphylococcus aureus after 17 hrs by serial two fold dilution method. In kind it is functional. Put shortly: as §1
For assay [10], the system named is Escherichia coli. The experiment in a line: Antibacterial activity against Escherichia coli infected in sc dosed CD1 mouse assessed as host survival administered 1 and 4 hrs after infection measured on day 4. Format: functional. Put shortly:
as §2

Assay [11] concerns Salmonella. As to the kind of experiment: Antibacterial activity against Salmonella schottmuelleri after 17 hrs by serial two fold dilution method. In kind it is functional. Put shortly:
as §1

In assay [12] the test system is Staphylococcus aureus. The experiment in a line: Antibacterial activity against benzylpenicillin-resistant Staphylococcus aureus after 17 hrs by serial two fold dilution method. Format: functional. Put shortly:
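Agar dilution MIC. Compound was serially diluted twofold in Mueller-Hinton agar. The surface was inoculated with a diluted 18-24-h broth culture […]. Plates were incubated 17 h at 37 °C. MIC was taken as the lowest concentration giving complete or virtually complete inhibition of visible growth.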

Assay [13] has as its system Salmonella. As to the kind of experiment: Antibacterial activity against Salmonella schottmuelleri infected in sc dosed CD1 mouse assessed as host survival administered 1 and 4 hrs after infection measured on day 4. Format: functional. Put shortly: as §2
Assay [14] has as its system Proteus mirabilis. The experiment in a line: Antibacterial activity against Proteus mirabilis infected in sc dosed CD1 mouse assessed as host survival administered 1 and 4 hrs after infection measured on day 4. In kind it is functional. The essentials: as §2
Assay [15] relates to Streptococcus pyogenes. The experiment in a line: Antibacterial activity against Streptococcus pyogenes infected in po dosed CD1 mouse assessed as host survival administered 1 and 4 hrs after infection measured on day 4. Format: functional.

For orientation: MIC means the lowest concentration found to suppress growth. A high value points to a need for much substance. The term ED50 denotes the dose at which the effect has come halfway, by size or by number of responders.

As for `Cn1nnnc1SCC1=C(C(=O)O)N2C(=O)[C@@H](NC(=O)Cn3cccc3)[C@H]2SC1`, the MIC against Escherichia coli [1] was 0.8 mg/L (≈ 1.84 µM); in the assay with Proteus mirabilis [2], 6.2 mg/L (≈ 14.2 µM); against Proteus vulgaris, above 100 mg/L; against Streptococcus pyogenes [3], 0.1 mg/L (≈ 0.23 µM); against Enterobacter cloacae, 6.2 mg/L (≈ 14.2 µM); in [4], 1.6 mg/L (≈ 3.67 µM). Moreover, the MIC with Enterococcus faecalis is above 100 mg/L; with Pseudomonas aeruginosa, above 100 mg/L; against Streptococcus pneumoniae, 0.1 mg/L (≈ 0.23 µM); against Klebsiella aerogenes, 25 mg/L (≈ 57.4 µM); against Klebsiella pneumoniae [8], 1.6 mg/L (≈ 3.67 µM); in the assay on Providencia stuartii, 6.2 mg/L (≈ 14.2 µM). The MIC in the assay on Staphylococcus aureus [9] is 0.4 mg/L (≈ 0.919 µM); against Salmonella [11], 0.4 mg/L (≈ 0.919 µM); in the assay with Staphylococcus aureus [12] it was 0.8 mg/L (≈ 1.84 µM). Further, the ED50 worked out at 2.3 mg/kg in the assay with Streptococcus pyogenes [5]; 72 mg/kg in the assay with Staphylococcus aureus [6]; 67 mg/kg in the assay on Klebsiella pneumoniae [7]; 2.5 mg/kg in the assay on Escherichia coli [10]; 2.5 mg/kg in the assay on Salmonella [13]; 100 mg/kg in the assay with Proteus mirabilis [14]. Further, the outcome in the assay on Neisseria gonorrhoeae, in the assay on Haemophilus influenzae, in the assay with Bacteroides fragilis and with Fusobacterium varium was inactive.
Take `Cc1nnc(SCC2=C(C(=O)O)N3C(=O)[C@@H](NC(=O)Cn4cccc4C=O)[C@H]3SC2)s1`: the MIC against Escherichia coli [1] was 50 mg/L (≈ 104 µM); in the assay on Proteus mirabilis [2], 100 mg/L (≈ 209 µM); with Proteus vulgaris, above 100 mg/L; in the assay on Streptococcus pyogenes [3], 0.2 mg/L (≈ 0.417 µM); with Enterobacter cloacae, above 100 mg/L; in [4], 1.6 mg/L (≈ 3.34 µM). Moreover, the MIC is above 100 mg/L in the assay with Enterococcus faecalis; above 100 mg/L with Pseudomonas aeruginosa; 0.2 mg/L (≈ 0.417 µM) in the assay with Streptococcus pneumoniae; above 100 mg/L against Klebsiella aerogenes; 50 mg/L (≈ 104 µM) in the assay with Klebsiella pneumoniae [8]; above 100 mg/L against Providencia stuartii. Further, the MIC with Staphylococcus aureus [9] was found to be 0.4 mg/L (≈ 0.834 µM); against Salmonella [11], 12.5 mg/L (≈ 26.1 µM); with Staphylococcus aureus [12], 0.8 mg/L (≈ 1.67 µM).
`CC(=O)OCC1=C(C(=O)O)N2C(=O)[C@@H](NC(=O)Cc3cccs3)[C@H]2SC1` [CEPHALOTHIN]: the MIC against Escherichia coli [1] was 6.2 mg/L (≈ 15.6 µM); against Proteus mirabilis [2], 6.2 mg/L (≈ 15.6 µM); with Proteus vulgaris, above 100 mg/L; against Streptococcus pyogenes [3], 0.1 mg/L (≈ 0.252 µM); in the assay on Enterobacter cloacae, above 100 mg/L; in assay [4], 0.4 mg/L (≈ 1.01 µM). Also, the MIC was 100 mg/L (≈ 252 µM) in the assay on Enterococcus faecalis; above 100 mg/L in the assay with Pseudomonas aeruginosa; 0.1 mg/L (≈ 0.252 µM) with Streptococcus pneumoniae; above 50 mg/L against Klebsiella aerogenes; 3.1 mg/L (≈ 7.82 µM) in the assay on Klebsiella pneumoniae [8]; 100 mg/L (≈ 252 µM) with Providencia stuartii. Further, the MIC against Staphylococcus aureus [9] came out at 0.1 mg/L (≈ 0.252 µM); against Salmonella [11] it was 0.8 mg/L (≈ 2.02 µM); with Staphylococcus aureus [12], 0.4 mg/L (≈ 1.01 µM).
As for `CC1=C(C(=O)O)N2C(=O)[C@@H](NC(=O)Cn3ccc4ccccc43)[C@H]2SC1`, the MIC was above 100 mg/L with Escherichia coli [1]; above 100 mg/L against Proteus mirabilis [2]; above 100 mg/L against Proteus vulgaris; 0.8 mg/L (≈ 2.15 µM) against Streptococcus pyogenes [3]; above 100 mg/L against Enterobacter cloacae; 6.2 mg/L (≈ 16.7 µM) in assay [4]. For the same compound, the MIC is above 100 mg/L in the assay on Enterococcus faecalis; above 100 mg/L with Pseudomonas aeruginosa; 1.6 mg/L (≈ 4.31 µM) against Streptococcus pneumoniae; above 100 mg/L against Klebsiella aerogenes; above 100 mg/L in the assay with Klebsiella pneumoniae [8]; above 100 mg/L against Providencia stuartii. Besides, the MIC with Staphylococcus aureus [9] is 1.6 mg/L (≈ 4.31 µM); with Salmonella [11] it was above 100 mg/L; with Staphylococcus aureus [12] it was 3.1 mg/L (≈ 8.35 µM).
On to `Cc1nnc(SCC2=C(C(=O)O)N3C(=O)[C@@H](NC(=O)Cn4cnnn4)[C@H]3SC2)s1` [CEFAZOLIN], for which the MIC against Escherichia coli [1] is 0.8 mg/L (≈ 1.76 µM); in the assay with Proteus mirabilis [2], 6.2 mg/L (≈ 13.6 µM); against Proteus vulgaris it was above 100 mg/L; against Streptococcus pyogenes [3], 0.1 mg/L (≈ 0.22 µM); in [4], 0.8 mg/L (≈ 1.76 µM); against Enterococcus faecalis, above 100 mg/L. Moreover, the MIC in the assay on Pseudomonas aeruginosa is above 100 mg/L; with Streptococcus pneumoniae it was 0.1 mg/L (≈ 0.22 µM); in the assay on Klebsiella aerogenes, above 50 mg/L; in the assay with Klebsiella pneumoniae [8] it was 1.6 mg/L (≈ 3.52 µM); against Providencia stuartii, above 50 mg/L; against Staphylococcus aureus [9] it was 0.2 mg/L (≈ 0.44 µM). Also, the MIC against Salmonella [11] turned out to be 1.6 mg/L (≈ 3.52 µM); against Staphylococcus aureus [12], 0.4 mg/L (≈ 0.88 µM). Further, the ED50 in the assay on Streptococcus pyogenes [15] came out at 1.8 mg/kg; in the assay on Staphylococcus aureus [6], 22 mg/kg; with Klebsiella pneumoniae [7] it was 42 mg/kg; with Escherichia coli [10], 0.6 mg/kg; in the assay with Salmonella [13], 2.2 mg/kg; with Proteus mirabilis [14], 79 mg/kg. The result in the assay with Neisseria gonorrhoeae, in the assay with Haemophilus influenzae, with Bacteroides fragilis and in the assay on Fusobacterium varium was inactive.
For `Cc1nnc(SCC2=C(C(=O)O)N3C(=O)[C@@H](NC(=O)Cn4cccc4)[C@H]3SC2)s1`, the MIC against Escherichia coli [1] was 12.5 mg/L (≈ 27.7 µM); against Proteus mirabilis [2], 25 mg/L (≈ 55.4 µM); against Proteus vulgaris, above 100 mg/L; against Streptococcus pyogenes [3], 0.1 mg/L (≈ 0.221 µM); with Enterobacter cloacae it was 100 mg/L (≈ 221 µM); in assay [4], 0.8 mg/L (≈ 1.77 µM). Also, the MIC against Enterococcus faecalis is above 100 mg/L; in the assay on Pseudomonas aeruginosa it was above 100 mg/L; with Streptococcus pneumoniae it was 0.1 mg/L (≈ 0.221 µM); with Klebsiella aerogenes it was 100 mg/L (≈ 221 µM); in the assay on Klebsiella pneumoniae [8], 6.2 mg/L (≈ 13.7 µM); against Providencia stuartii it was 25 mg/L (≈ 55.4 µM). Also, the values for the MIC against Staphylococcus aureus [9], in the assay on Salmonella [11] and in the assay with Staphylococcus aureus [12] were 0.2 mg/L (≈ 0.443 µM), 6.2 mg/L (≈ 13.7 µM) and 0.8 mg/L (≈ 1.77 µM), respectively.
